Experimental data published in ChEMBL document CHEMBL4831489, “Design and synthesis of the first indole-based blockers of Panx-1 channel” (Eur J Med Chem, 2021).
Calls of active or inactive are those of the source.

What was measured:
[1] = target: Pannexin-1 (Mus musculus) (UniProt Q9JIP4); test: Inhibition of mouse Panx-1 expressed in Xenopus laevis oocytes assessed as inhibition of membrane current cells held at -60 mV and voltage steps to +60 mV in presence of CBX at 50 uM measured by Whole cell voltage clamp assay relative to control; type: cell-based; settings: Oocyte
Method in brief: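 Xenopus oocytes expressing Panx-1 were studied by two-electrode voltage clamp (3 M KCl electrodes) under continuous perfusion with OR2 Ringer, pH 7.5. Cells were held at −60 mV, with 5 s steps to +60 mV at 0.1 Hz. Compounds were screened at 50 µM and inhibition expressed as % of membrane current, n = 1–3 oocytes.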

Pannexin-1 = Pannexin-1 (Mus musculus, UniProt Q9JIP4); test: Inhibition of mouse Panx-1 expressed in Xenopus laevis oocytes assessed as inhibition of membrane current cells held at -60 mV and voltage steps to +60 mV in presence of CBX measured by Whole cell voltage clamp assay relative to control; type: cell-based, Oocyte
Method in brief: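 Two-electrode voltage clamp of Panx-1-expressing Xenopus oocytes perfused with OR2, pH 7.5. Holding potential −60 mV, with repetitive 5 s steps to +60 mV at 0.1 Hz. Compound was applied at increasing concentrations to build dose–response curves and derive IC50.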

[2] = target: T1, P2X purinoceptor 7 (Homo sapiens) (UniProt Q99572); test: Inhibition of human P2X7R expressed in Xenopus laevis oocytes assessed as inhibition of BzATP-induced cell membrane current at 10 uM measured by Whole cell voltage clamp assay relative to control; type: cell-based; settings: Oocyte
T1 sequence (whole entry): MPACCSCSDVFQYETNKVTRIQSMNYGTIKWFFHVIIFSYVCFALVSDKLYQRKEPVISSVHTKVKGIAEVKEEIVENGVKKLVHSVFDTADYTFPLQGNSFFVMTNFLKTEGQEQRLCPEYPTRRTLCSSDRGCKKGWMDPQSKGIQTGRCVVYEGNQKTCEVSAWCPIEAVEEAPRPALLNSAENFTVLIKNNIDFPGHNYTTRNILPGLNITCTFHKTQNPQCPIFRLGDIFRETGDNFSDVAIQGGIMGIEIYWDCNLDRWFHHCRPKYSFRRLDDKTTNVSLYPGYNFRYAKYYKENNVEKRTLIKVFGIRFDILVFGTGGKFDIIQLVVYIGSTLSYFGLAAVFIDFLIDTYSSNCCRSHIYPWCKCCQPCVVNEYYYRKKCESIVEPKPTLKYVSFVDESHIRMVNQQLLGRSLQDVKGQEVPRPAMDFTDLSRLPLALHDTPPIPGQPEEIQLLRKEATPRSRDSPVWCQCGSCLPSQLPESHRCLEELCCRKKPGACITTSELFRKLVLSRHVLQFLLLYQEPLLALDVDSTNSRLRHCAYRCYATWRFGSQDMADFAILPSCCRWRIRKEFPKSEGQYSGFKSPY

[3] = target: Gap junction beta-1 protein (Homo sapiens) (UniProt P08034); test: Inhibition of wild type Cx32(E143) (unknown origin) expressed in Xenopus laevis oocytes assessed as at holding potential of -10 mV and stepped in 5 mV test pulses of 5 sec duration at 10 uM measured by Voltage clamp assay relative to control; type: cell-based; settings: Oocyte
Mus musculus [4] = species: Mus musculus; test: Antiallodynic activity in oxaliplatin-induced neuropathy pain CD-1 mouse model assessed as reversal of enhancement of pain threshold at 0.3 nmol, IT measured after 45 mins by cold plate assay; type: functional, organism-based
Method in brief: (§1)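 Male CD-1 mice (22–25 g) given oxaliplatin 2.4 mg kg⁻¹ i.p. in 5% glucose on days 1–2, 5–9 and 12–14. Test agents were dissolved in saline and injected intrathecally (5 µl, L4–L5) at 0.1–1 nmol from day 14. Cold plate held at 4 °C. Latency to first paw lift/lick was recorded every 15 min.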

Mus musculus [5] = species: Mus musculus; test: Antiallodynic activity in oxaliplatin-induced neuropathy pain CD-1 mouse model assessed as reversal of enhancement of pain threshold at 1 nmol, IT measured after 60 to 105 mins by cold plate assay; type: functional, organism-based; settings: time 60-105 min; method in brief: as §1
Mus musculus [6] = test: Antiallodynic activity in oxaliplatin-induced neuropathy pain IT dosed CD-1 mouse model assessed as reversal of enhancement of pain threshold by measuring minimum effective dose measured 60 to 75 mins by cold plate assay; type: functional, organism-based; settings: dose 0.3 nmol, time 60-75 min
Method in brief: (§2)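 Male CD-1 mice (22–25 g) were given oxaliplatin 2.4 mg kg−1 i.p. in 5% glucose on days 1–2, 5–9 and 12–14, with vehicle controls. Behavioural tests were done on day 15. Compounds in saline were injected intrathecally at L4–L5 at 0.1–1 nmol. Mice were placed on a 4 °C cold plate, and latency to the first hind-paw lifting or licking was recorded every 15 min.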

Mus musculus [7] = species: Mus musculus; test: Antiallodynic activity in oxaliplatin-induced neuropathy pain CD-1 mouse model assessed as reversal of enhancement of pain threshold at 1 nmol, IT measured after 45 to 90 mins by cold plate assay; type: functional, organism-based; settings: time 45-90 min; method in brief: as §2
Mus musculus [8] = species: Mus musculus; test: Antiallodynic activity in oxaliplatin-induced neuropathy pain CD-1 mouse model assessed as reversal of enhancement of pain threshold at 0.3 to 1 nmol, IT measured after 80 mins by cold plate assay; type: functional, organism-based; settings: dose 0.3-1 nmol; method in brief: as §1

Pannexin-1 (Mus musculus), sequence (Q9JIP4 whole entry, the tested form may be a part): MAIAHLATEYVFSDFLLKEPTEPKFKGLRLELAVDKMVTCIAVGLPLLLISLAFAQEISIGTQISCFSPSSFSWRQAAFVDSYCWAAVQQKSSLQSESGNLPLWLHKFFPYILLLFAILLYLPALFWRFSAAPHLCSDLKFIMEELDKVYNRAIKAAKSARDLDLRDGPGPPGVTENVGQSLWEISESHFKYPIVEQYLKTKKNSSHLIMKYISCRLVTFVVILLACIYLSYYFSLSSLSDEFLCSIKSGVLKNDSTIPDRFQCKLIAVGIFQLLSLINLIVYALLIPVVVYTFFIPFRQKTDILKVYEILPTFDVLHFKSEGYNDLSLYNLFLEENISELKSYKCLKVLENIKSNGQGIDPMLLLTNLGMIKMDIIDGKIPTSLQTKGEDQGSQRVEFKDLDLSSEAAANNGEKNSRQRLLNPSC
Pannexin-1, sequence (Q9JIP4 whole entry, the tested form may be a part): as above
Gap junction beta-1 protein (Homo sapiens), sequence (P08034 whole entry): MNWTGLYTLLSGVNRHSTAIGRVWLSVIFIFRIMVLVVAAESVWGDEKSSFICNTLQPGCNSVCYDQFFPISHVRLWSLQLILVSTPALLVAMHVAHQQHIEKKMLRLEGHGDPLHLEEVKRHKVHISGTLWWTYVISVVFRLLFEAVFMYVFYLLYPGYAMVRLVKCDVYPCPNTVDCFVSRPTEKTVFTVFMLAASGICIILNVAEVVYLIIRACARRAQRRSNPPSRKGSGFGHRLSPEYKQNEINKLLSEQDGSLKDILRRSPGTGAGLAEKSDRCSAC

O=C(O)c1cn(CCc2ccccc2)c2ccc([N+](=O)[O-])cc12
inhibition [1]: 52.7%

O=C(O)c1cc2cc(S(=O)(=O)NCCc3ccccc3)ccc2n1CCc1ccccc1
inhibition [1]: 57.7%

O=C(O)c1ccc(CCn2cc(C(=O)O)c3cc([N+](=O)[O-])ccc32)cc1
inhibition [1]: 73%

O=C(O)c1cc2cc(S(=O)(=O)N(Cc3ccccc3)Cc3ccccc3)ccc2n1CCc1ccccc1
inhibition [1]: 41.3%

CCN(Cc1cccc(S(=O)(=O)O)c1)c1ccc(C(=C2C=CC(=[N+](CC)Cc3cccc(S(=O)(=O)O)c3)C=C2)c2ccccc2S(=O)(=O)[O-])cc1
IC50 (Pannexin-1): 0.27 µM

NS(=O)(=O)c1ccc2c(c1)cc(C(=O)O)n2Cc1ccc(C(=O)O)cc1
inhibition [1]: 61.7%

O=C(O)c1cc2cc([N+](=O)[O-])ccc2n1Cc1ccccc1
inhibition [1]: 51.3%

O=C(O)c1ccc(Cn2c(C(=O)O)cc3cc(S(=O)(=O)N(Cc4ccccc4)Cc4ccccc4)ccc32)cc1
inhibition [1]: 100%
IC50 (Pannexin-1): 0.25 µM
inhibition [2]: 61.8%
inhibition [3]: 0%

O=C(O)c1cc([N+](=O)[O-])ccc1NCCCc1ccccc1 [5-NITRO-2-PHENYLPROPYLAMINOBENZOIC ACID [NPPB]]
IC50 (Pannexin-1): 50 µM

O=C(O)c1ccc(CNS(=O)(=O)c2ccc3c(c2)cc(C(=O)O)n3Cc2ccc(C(=O)O)cc2)cc1
inhibition [1]: 100%
IC50 (Pannexin-1): 0.8 µM
Activity (Mus musculus [4]): Active
inhibition [2]: 0%
inhibition [3]: 0%
Activity (Mus musculus [5]): Active

O=C(O)c1ccc(Cn2c(C(=O)O)cc3cc([N+](=O)[O-])ccc32)cc1
inhibition [1]: 61%
IC50 (Pannexin-1): 4.9 µM

O=C(O)c1cc2cc([N+](=O)[O-])ccc2n1CCCCCc1ccccc1
inhibition [1]: 58%

CCCN(CCC)S(=O)(=O)c1ccc(C(=O)O)cc1 [PROBENECID]
IC50 (Pannexin-1): 150 µM

O=C(O)c1cn(CCCCCc2ccccc2)c2ccc([N+](=O)[O-])cc12
inhibition [1]: 32.3%

O=C(O)c1cc2cc(S(=O)(=O)N(Cc3ccccc3)Cc3ccccc3)ccc2n1Cc1ccccc1
inhibition [1]: 41%
inhibition [2]: 0%
inhibition [3]: 20%

NS(=O)(=O)c1ccc2c(c1)cc(C(=O)O)n2Cc1ccccc1
inhibition [1]: 29.3%
inhibition [2]: 15%
inhibition [3]: 15%

O=C(O)c1cn(Cc2ccccc2)c2ccc(N(Cc3ccccc3)Cc3ccccc3)cc12
inhibition [1]: 19.5%

O=C(O)c1cn(CCCCc2ccccc2)c2ccc([N+](=O)[O-])cc12
inhibition [1]: 65.7%

O=C(O)c1cn(Cc2ccccc2)c2ccc([N+](=O)[O-])cc12
inhibition [1]: 65%
IC50 (Pannexin-1): 27.5 µM

O=C(O)c1cn(CCCc2ccccc2)c2ccc([N+](=O)[O-])cc12
inhibition [1]: 71%
IC50 (Pannexin-1): 12.4 µM
inhibition [2]: 0%
inhibition [3]: 0%
Activity (Mus musculus [6]): Active
Activity (Mus musculus [7]): Active

O=C(O)c1ccc(CCn2c(C(=O)O)cc3cc([N+](=O)[O-])ccc32)cc1
inhibition [1]: 31.7%

O=C(O)c1cc2cc([N+](=O)[O-])ccc2n1CCc1ccccc1
inhibition [1]: 56.3%

O=C(O)c1cc2cc(S(=O)(=O)NCc3ccccc3)ccc2n1Cc1ccccc1
inhibition [1]: 42%

O=C(O)c1cc2cc(N(Cc3ccccc3)Cc3ccccc3)ccc2n1Cc1ccccc1
inhibition [1]: 0%
Activity (Mus musculus [8]): inactive

O=C(O)c1ccc(CN(Cc2ccc(C(=O)O)cc2)S(=O)(=O)c2ccc3c(c2)cc(C(=O)O)n3Cc2ccc(C(=O)O)cc2)cc1
inhibition [1]: 79%

O=C(O)c1cc2cc(S(=O)(=O)N(CCc3ccccc3)Cc3ccccc3)ccc2n1CCc1ccccc1
inhibition [1]: 37.3%

O=C(O)c1ccc(Cn2cc(C(=O)O)c3cc([N+](=O)[O-])ccc32)cc1
inhibition [1]: 54%

O=C(O)c1cc2cc([N+](=O)[O-])ccc2n1CCCc1ccccc1
inhibition [1]: 65.5%
IC50 (Pannexin-1): 23.1 µM
